The term inhibition denotes the change of the read-out against control, counted positive when it falls.

Hit rate of the full screen: of about 300,000 compounds, about 4,400 (1.5%) were called active.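 The calls were made as follows: active = mean inhibition across valid replicates above about 55% (limit read from the data); inconclusive = mean below that limit but half or more replicates reach it; inactive = mean below it, under half of replicates reach it.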 What follows is part of a selection rich in actives, with near analogues and random picks from the rest.

The nature of the experiment: Trypanosoma cruzi replication blockers in host cells – luminescence, NIH3T3 host cells, primary screen (AID 1885).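 Also: signal also drops with host cell toxicity which is not excluded here; 0% = plate median of DMSO wells and 100% = zero luminescence signal; higher percent means less beta-gal luminescence so fewer parasites.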 As to conditions: T. cruzi beta-gal in NIH3T3, luminescence, 90 h; stronger effect = higher value; concentration not given here. The procedure, abridged: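 Assay system: NIH/3T3 fibroblasts plus reporter T. cruzi. Amount: NIH/3T3 cells, 5,000 per well. Buffer or medium: DMEM, 2% fetal bovine serum. Doses: compound pinned at 50 nL/well, DMSO. Schedule: ≥90 h infection period, 3 h prior cell attachment. Signal: luminescent β-galactosidase signal after 60 min lysis. Read-out: parasite load inhibition, %.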
For `CCn1c(=N)n(CC(=O)c2cccc(OC)c2)c2ccccc21`, the inhibition was 7.38% (inactive).
The result for `Cc1cccc(C(=O)c2cccc(C)c2)c1` reads -0.776% (inactive).
The result for `Cc1ccc(OCCCCN2CCCCC2)c(Br)c1` reads 54.8% (active); that for `CCCN(CC(=O)Nc1ccccc1OC)C(=O)CCC(=O)c1ccc(F)cc1`, 0.665% (inactive); that for `CCn1nc(C)c(NC(=O)/C=C/c2ccc(OC)c(COc3ccc(Br)cc3)c2)c1C`, 68.5% (active).
As for `CCCOc1ccc(C(=O)NCCc2ccccc2)cc1`, the figure is 9.57% (inactive); as for `COc1cccc(NC(=O)c2nn(C34CC5CC(CC(C5)C3)C4)cc2[N+](=O)[O-])c1`, 16.7% (inactive); as for `O=C(Nc1nc2ccc([N+](=O)[O-])cc2s1)c1ccc(S(=O)(=O)N2CCCc3ccccc32)cc1`, 73.8% (active).
On to `COc1ccccc1C1=Nc2cccc3cccc(c23)N1`, for which the inhibition was 55% (active).
The result for `O=C(COC(=O)c1c2c(nc3ccccc13)CCCC2)c1ccc(Br)s1` reads -9.74% (inactive).
As for `Cc1cc(C)c(S(=O)(=O)N2CCCC2CNC(=O)c2ccc3c(c2)OCO3)c(C)c1` (centres undefined), the figure is -2.11% (inactive); as for `O=C(NNS(=O)(=O)c1ccc(F)cc1)C1CCCCC1`, -13.6% (inactive).
As to `Cc1c(NC(=O)C(C)OC(=O)c2c3c(nc4ccccc24)CCC(C)C3)c(=O)n(-c2ccccc2)n1C` (centres undefined), the inhibition is -9.27% (inactive).
As for `COCCCn1c(SCC(=O)Nc2oc(C)c3c(C)n[nH]c(=O)c23)nc2sc3c(c2c1=O)CCC3`, the figure is 2.14% (inactive); as for `Cc1ccc(S(=O)(=O)N2CCC(C(=O)NCCC3=CCCCC3)CC2)cc1C`, 8.76% (inactive); as for `CC(=O)NCCC(=O)Nc1cc(S(=O)(=O)N2CCOCC2)ccc1N1CCOCC1`, -12% (inactive).
As for `CC(C)CCNc1nc(N2CCCC2)c2c(c1C#N)CCN(C)C2`, the figure is 58.4% (active).
As for `CN(C)CCOCCOc1ccc(Cl)c2ccccc12`, the figure is 33.2% (inactive); as for `COc1cccc(N=c2oc3c(C)ncc(CO)c3cc2C(N)=O)c1`, 13.3% (inactive).
Take `O=C(Cc1c(F)cccc1Cl)Nc1ncc([N+](=O)[O-])s1`: the inhibition was 50.4% (inactive).
As for `O=C(COC(=O)c1ncc(Cl)c(Cl)c1Cl)NC1CCS(=O)(=O)C1` (centres undefined), the figure is -20.7% (inactive); as for `COc1cccc(NC(=S)N(CCc2c(C)[nH]c3ccccc23)Cc2ccco2)c1`, 18.1% (inactive); as for `Clc1ccc(-c2cc(C3CCNCC3)[nH]n2)c(Cl)c1`, 65.5% (active).
The result for `COc1ccccc1NC(=O)CN(c1ccccc1OC)S(=O)(=O)c1ccccc1` reads 2.04% (inactive); that for `CCCCn1c(N)c(N2CCOCC2)c(=O)n(CC(=O)NCCc2ccccc2)c1=O`, -20% (inactive).
In the case of `COc1ccc(CNC(=O)C2CCN(C(=O)c3ccccc3)CC2)cc1`, the inhibition is -1.19% (inactive).
For the compound `CCn1c(=O)c([N+](=O)[O-])c(NCc2ccc3c(c2)OCO3)c2ccccc21`, the inhibition was 24.6% (inactive).
The result for `Cc1cccc(NC(=O)c2ccc([N+](=O)[O-])o2)c1` reads 41.2% (inactive).
As for `Cc1cc(OCCCCOc2ccc(C#N)cc2)ccc1[N+](=O)[O-]`, the figure is 19.5% (inactive); as for `COc1ccc(Cc2nnc(SCC(=O)Nc3ccc(C)c(Cl)c3)[nH]c2=O)cc1`, 23.1% (inactive).
As for `CCC(=O)/C(=C(/O)c1ccccc1)c1nc2ccccc2[nH]1`, the figure is 3.53% (inactive); as for `OC(CNCC1CCCO1)Cn1c2ccc(Br)cc2c2cc(Br)ccc21` (centres undefined), 55.2% (active); as for `Cc1cc(=O)oc2cc(OCCC[n+]3ccccc3)ccc12`, 1.14% (inactive).
For the compound `O=C(OCCOCn1cc(Br)c(=O)[nH]c1=O)c1ccccc1`, the inhibition is -6.18% (inactive).
The result for `COc1ccc(-c2cc(C(F)(F)F)nc(S(C)(=O)=O)n2)cc1OC` reads 60.3% (active); that for `Fc1ccc(CNCc2ccc(Br)cc2)cc1`, -7.54% (inactive); that for `COc1cc(C(=O)NCC(=O)NCCSc2ccc(Br)cc2)cc(OC)c1OC`, -6.77% (inactive).
The result for `O=S(=O)(c1ccccc1)N1CCC(c2ccccc2)CC1` reads 0.981% (inactive); that for `Cc1c(C(=O)OCC(=O)N2CCCC2=O)oc2ccccc12`, -3.64% (inactive); that for `COc1cccc2sc(N(CCCN(C)C)C(=O)C(c3ccccc3)c3ccccc3)nc12`, 31.5% (inactive).
The result for `O=C(Cn1cnc2c(cnn2-c2ccccc2)c1=O)NCc1ccccc1` reads -38.8% (inactive); that for `CC(C)Oc1c(Br)cc(Br)cc1/C=N/NC(N)=S`, 66.9% (active); that for `CCOc1cnc(C(=O)NNC(=O)c2ccccc2Br)o1`, -24% (inactive).
As for `CC1(c2ccccc2)CC(C)(C)N(C(=O)c2cc([N+](=O)[O-])cc([N+](=O)[O-])c2)c2ccccc21` (centres undefined), the inhibition was 62.7% (active).
As for `CC(=O)c1ccc(S(=O)(=O)N2CCC3(CC2)OCCO3)cc1`, the figure is 4.17% (inactive); as for `COc1ccc(C(=O)C2CCCN(Cc3ccc4nonc4c3)C2)c(C)c1` (centres undefined), 20% (inactive).
As for `COc1ccc(CN2CC[C@H]3C=CC[C@@H](C(=O)N4CCOCC4)[C@H]3C2=O)cc1OC`, the figure is 0.915% (inactive); as for `Cc1ccc(-c2nnc(SCC(=O)N/N=C/c3cccs3)n2-c2ccc(C)cc2)cc1`, 12.8% (inactive); as for `COc1ccc(S(=O)(=O)N2CCOC23CCN(S(=O)(=O)c2ccc([N+](=O)[O-])cc2)CC3)cc1`, 61.5% (active).
The result for `CN(C)CCCN(C(=O)c1ccc(S(=O)(=O)N2CCCc3ccccc32)cc1)c1nc2ccc(F)cc2s1` reads 22.9% (inactive); that for `CCn1c(-c2cc(OC)ccc2OC)csc1=Nc1c(C)n(C)n(-c2ccccc2)c1=O`, 13.7% (inactive).
In the case of `Cc1cc(C)c2nc(-c3ccco3)cc(C(=O)O)c2c1`, the inhibition was -8.53% (inactive).
The result for `COc1ccc(-n2nnnc2CNC(=O)c2ccc3ccccc3c2)cc1` reads -2.55% (inactive).
The result for `COC(=O)COc1ccc2c(c1C)O/C(=C\c1ccco1)C2=O` reads 0.57% (inactive); that for `O=C(NC1CCN(Cc2ccccc2)CC1)c1ccc(Oc2cc(Cl)cc(Cl)c2)o1`, 44.9% (inactive); that for `O=C(NCC(c1cccs1)N1CCOCC1)c1cc(Cl)ccc1[N+](=O)[O-]` (centres undefined), -4.39% (inactive).
As for `Cc1ccc(NC(=O)c2c(NC(=O)CCC(=O)O)sc3c2CCCCC3)cc1`, the figure is -8.68% (inactive).
With `CC(=O)Nc1cccc(C(=O)OCC(=O)Nc2nnc(-c3ccccc3)o2)c1`, the inhibition is -2% (inactive).
The result for `O=C(CSc1ncccn1)NCCc1ccccc1` reads -13.3% (inactive).
The result for `Cc1ccc(S(=O)(=O)N2CCCC2C(=O)OCc2nc3sc(C)c(C)c3c(=O)[nH]2)cc1` (centres undefined) reads -13% (inactive).
As for `CCc1noc(C)c1C(=O)Oc1ccc(N(C)S(=O)(=O)c2ccc(C)c(C)c2)cc1`, the figure is 31% (inactive); as for `OCCCNc1nc(-c2ccccc2)c2cc(Cl)ccc2n1`, 18.3% (inactive); as for `Cc1nc(Nc2ccc3c(c2)OCCO3)c2nnn(Cc3ccccc3Cl)c2n1`, 54.7% (active).
Turning to `CCCNC(=O)c1c(Cl)cnn1-c1ccc(C)cc1`, the inhibition was -28% (inactive).
The result for `COc1ccc(C(=O)NCC(=O)N/N=C/c2ccc([N+](=O)[O-])s2)cc1OC` reads 64.6% (active); that for `COc1ccccc1CN(C)C(=O)c1cc2ccccc2o1`, 0.505% (inactive).
Regarding `Cc1ccc(C)c(NC(=S)NNC(=S)Nc2ccc(C(C)C)cc2)c1`, the inhibition was 65.3% (active).
The result for `CCN1CCN(CCNC(=O)c2ccc3c(c2)NC(=O)/C(=C\c2ccc(OC)c(OC)c2)S3)CC1` reads 11.8% (inactive); that for `O=C(NCc1ccccc1)C1=C[C@H](C2CC2)C[C@H](OCc2ccc(CO)cc2)O1`, 15% (inactive).
Turning to `O=C(Nc1cccc2cccnc12)c1cccc(Cl)c1`, the inhibition was -33.4% (inactive).
As for `O=C(NC(=S)N1CCCCC1c1cccnc1)c1ccccc1` (centres undefined), the figure is 46.1% (inactive).
The result for `Cc1nc2ccccc2nc1N/N=C/c1ccc(O)cc1O` reads 60% (active); that for `CCOC(=O)CC1C(=O)NCCN1c1nc2c(C)cccn2c(=O)c1/C=C1\SC(=S)N(C(C)CC)C1=O` (centres undefined), 25.7% (inactive); that for `O=C(C1=C[C@H](C2CC2)C[C@H](OCc2ccc(CO)cc2)O1)N1CCN(Cc2ccccc2)CC1`, 59.7% (active).
As for `Cc1ccc(C(=O)NNC(=O)c2ccncc2)cc1S(=O)(=O)N1CCCCC1`, the figure is -3.57% (inactive); as for `O=C(NCCNc1ccc([N+](=O)[O-])cc1)c1cccc2c(Br)cccc12`, 5.94% (inactive).
For `CCN(C(=O)CSc1nnnn1-c1ccccc1OC)C1CCS(=O)(=O)C1` (centres undefined), the inhibition was -11.8% (inactive).
Regarding `Cc1cccc(NC(=O)c2cc([N+](=O)[O-])ccc2N2CCN(C)CC2)c1`, the inhibition is 2.53% (inactive).
As for `COc1ccc(-c2nc3c(s2)CCc2onc(-c4ccc(Br)cc4)c2-3)cc1`, the inhibition is -2.05% (inactive).
As for `CC1CCC2CCCCC2N1C(=O)c1cc([N+](=O)[O-])cc([N+](=O)[O-])c1` (centres undefined), the figure is 56% (active); as for `Fc1cc(Br)ccc1NC(=S)Nc1cccnc1`, -15.3% (inactive).
As for `CCOC(=O)COc1ccc([N+](=O)[O-])cc1`, the figure is -3.58% (inactive).
As for `CCN(CC)CCn1c2c(c(SCC(=O)Nc3ccc(C(C)C)cc3)nc1=O)CCC2`, the figure is 9.44% (inactive).
In the case of `Cn1ccc(=Nc2ccc(NC(=O)c3ccc(N=c4ccn(C)c5ccc([N+](=O)[O-])cc45)cc3)cc2)cc1`, the inhibition was 33.3% (inactive).
`Cc1sc(NC(=O)C2=COCCO2)c(C#N)c1C`: the inhibition is 6.24% (inactive).
For the compound `CC(=O)Nc1ccc(NC(=O)CSC2=NS(=O)(=O)c3ccccc3N2)cc1`, the inhibition is 0.486% (inactive).
The result for `CCCN(CCC)c1nc2c(C)cccn2c(=O)c1/C=C1/SC(=S)N(Cc2ccco2)C1=O` reads 68.2% (active).
The result for `COc1ccc(C(=O)N(CCN2CCOCC2)CC(=O)NC2CCCC2)cc1OC` reads -3.29% (inactive); that for `CCCCn1c(N)c(N(CCC(C)C)C(=O)c2ccc(COc3ccccc3)o2)c(=O)[nH]c1=O`, 0.734% (inactive); that for `O=C(CCC1CCCN(C(=O)c2ccc(F)c(F)c2)C1)N1CCN(c2ccccn2)CC1` (centres undefined), 9.19% (inactive).
Consider `S=C(NCc1ccc(Cl)cc1)NC1CCCCC1`, for which the inhibition is 10.1% (inactive).
As to `c1ccc2c(NC3C4CC5CC(C4)CC3C5)nc(N3CCOCC3)nc2c1` (centres undefined), the inhibition was 54.9% (active).
Consider `COc1ccc(-c2c(NC(=O)c3ccco3)oc3ccc(Cl)cc3c2=O)cc1`, for which the inhibition was -16.1% (inactive).
As for `CCCCCCCN=C(C)c1ccccc1O`, the figure is 2.33% (inactive).

Values taken from PubChem BioAssay AID1885 (Broad Institute, 2009).
